Source: ChEMBL document CHEMBL1130261, “Identification of novel farnesyl protein transferase inhibitors using three-dimensional database searching methods” (J Med Chem, 1997)

Tests used:
Assay type in all cases: protein-complex assay
[1] = target: T1, Protein farnesyltransferase (Homo sapiens, UniProt P49354+P49356); experiment: Inhibitory activity against farnesyltransferase (FPT) (20 ug/mL)
In short: (§1)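 Primary scintillation proximity assay (SPA) following the kit protocol, with a biotinylated substrate peptide bearing the K-Ras carboxy-terminal sequence.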

[2] = target: Protein farnesyl/geranylgeranyl transferase (Homo sapiens) (UniProt P49354+P49356+P53609); experiment: Selectivity was expressed as the ratio of the Geranylgeranyl transferase type I to FPT inhibitory activities (IC50)
[3] = target: T1, Protein farnesyltransferase; experiment: Inhibitory activity against recombinant human farnesyltransferase
[4] = target: Geranylgeranyl transferase type I (Homo sapiens, UniProt P49354+P53609); experiment: Inhibitory activity against Geranylgeranyl transferase type I
[5] = target: T1, Protein farnesyltransferase; experiment: Inhibition of Farnesyltransferase
[6] = target: T1, Protein farnesyltransferase; experiment: Inhibition of farnesyltransferase (FTP) at 20 ug/mL; in short: as §1
[7] = target: T1, Protein farnesyltransferase; experiment: Inhibition of Farnesyltransferase (FPT) in FPT Ras/TCA assay
In short: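 Secondary FPT assay measuring transfer of [³H]farnesyl from [³H]farnesyl pyrophosphate to His₆-H-Ras-CVLS. Labelled protein was collected by TCA precipitation. IC50 values were obtained from this Ras/TCA format.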

Structure (SMILES) | inhibition [1] [%] | IC50 [3] [µM] | further results
Clc1ccc2c(c1)S[C@H](Cn1ccnc1)[C@@H]2OCc1cc(Cl)sc1Cl | 89 | – | –
Fc1ccc2c(c1)[C@@H](OCc1ccsc1Cl)[C@@H](Cn1ccnc1)S2 | 95 | 1.8 | Selectivity ratio [2]: 18.9; IC50 [4]: 34.1 µM
NC1CCC(C(=O)N2CCC(=C3c4ccc(Cl)cc4CCc4cccnc43)CC2)CC1 (stereo not given) | – | 5 | –
O=C(Cc1ccncc1)N1CCC(=C2c3ccccc3CCc3ccccc32)CC1 | – | 1.14 | –
Clc1cc2c(cc1Cl)C(OCc1ccsc1Cl)C(Cn1ccnc1)S2 (stereo not given) | 93 | 1.4 | Selectivity ratio [2]: 2.1; IC50 [4]: 2.9 µM
Clc1ccc(COC2c3c(Cl)cccc3SC2Cn2ccnc2)cc1 (stereo not given) | 95 | 1.3 | IC50 [5]: 16 µM
O=C(Nc1ccncc1)N1CCC(=C2c3ccc(Cl)cc3CCc3cccnc32)CC1 | – | 0.87 | –
Clc1cccc2c1[C@@H](OCc1ccsc1Cl)[C@@H](Cn1ccnc1)S2 | 89 | 1.3 | Selectivity ratio [2]: 28.1; IC50 [4]: 36.5 µM
Clc1sccc1CO[C@@H]1c2cc(Br)ccc2S[C@@H]1Cn1ccnc1 | 88 | 1.1 | Selectivity ratio [2]: 12.9; IC50 [4]: 14.2 µM
O=C(Nc1cccnc1)N1CCN(C2c3ccc(Cl)cc3CCc3cccnc32)CC1 (stereo not given) | – | 1.3 | –
Clc1ccc(COC2c3c(Cl)cc(Cl)cc3SC2Cn2ccnc2)cc1 (stereo not given) | 83 | 1.4 | Selectivity ratio [2]: 13.4; IC50 [4]: 18.8 µM
Clc1sccc1CO[C@@H]1c2ccc3ccccc3c2S[C@@H]1Cn1ccnc1 | 76 | 1.5 | Selectivity ratio [2]: 10; IC50 [4]: 15 µM
O[C@@H]1c2cccc(Cl)c2S[C@@H]1Cn1ccnc1 | 44 | – | –
FC(F)(F)c1ccc2c(c1)S[C@H](Cn1ccnc1)[C@@H]2OCc1ccsc1Cl | 75 | 10.7 | –
Fc1ccc2c(c1)[C@@H](OCc1ccc(Cl)c(Cl)c1)[C@@H](Cn1ccnc1)S2 | 96 | 0.7 | Selectivity ratio [2]: 14; IC50 [4]: 9.8 µM
CC(=O)N1CCN(c2nc(CO[C@@H]3c4cc(C(C)(C)C)ccc4S[C@@H]3Cn3ccnc3)ns2)CC1 | 86 | – | IC50 [4]: > 39 µM
Fc1ccc2c(c1)[C@@H](OCc1c(Cl)cccc1Cl)[C@@H](Cn1ccnc1)S2 | 90 | 2.7 | –
O[C@@H]1c2ccc(C(F)(F)F)cc2S[C@@H]1Cn1ccnc1 | 42 | – | –
Clc1sccc1CO[C@@H]1c2c(ccc3c2CCCC3)S[C@@H]1Cn1ccnc1 | 90 | 0.2 | Selectivity ratio [2]: 84; IC50 [4]: 16.8 µM
Clc1ccc2c(c1)C(OCc1ccsc1Cl)C(Cn1ccnc1)S2 (stereo not given) | 92 | 2.5 | –
O=C(Cc1cccnc1)N1CCC(=C2c3ccc(Cl)cc3CCc3cccnc32)CC1 | – | 0.6 | –
Fc1cccc(Cl)c1CO[C@@H]1c2ccc(Cl)cc2S[C@@H]1Cn1ccnc1 | 92 | 4.4 | –
O[C@@H]1c2ccc(F)cc2S[C@@H]1Cn1ccnc1 | 38 | – | –
Clc1ccc2c(c1)S[C@H](Cn1ccnc1)[C@@H]2OCc1ccsc1 | 95 | 16 | –

Structure (SMILES) | inhibition [1] [%] | IC50 [3] [µM] | further results
Clc1cccc2c1S[C@H](Cn1ccnc1)[C@@H]2OCc1ccsc1Cl | 92 | 6 | –
[O-][S+]1c2cc(Cl)ccc2[C@@H](OCc2ccsc2Cl)[C@H]1Cn1ccnc1 (stereo not given in full) | 79 | 20.8 | –
Clc1ccc(COC2c3c(Cl)cc(Cl)cc3SC2Cn2ccnc2)c(Cl)c1 (stereo not given) | 60 | 12.3 | –
Clc1ccc(COC2c3ccc(Cl)cc3SC2Cn2ccnc2)c(Cl)c1 (stereo not given) | 75 | 5.4 | –
O=C(Nc1ccncc1)C1CCN(C2c3ccc(Cl)cc3CCc3cccnc32)CC1 (stereo not given) | – | 9.2 | –
Clc1ccc2c(c1)S[C@H](Cn1ccnc1)[C@@H]2OCc1c(Cl)sc2ccccc12 | 68 | 2 | Selectivity ratio [2]: 19; IC50 [4]: 38 µM
O=C(Cc1ccncc1)N1CCC(=C2c3ccccc3CSc3ccccc32)CC1 | – | 2.3 | –
Clc1ccc2c(c1)S[C@H](CN1CCOCC1)[C@@H]2OCc1ccsc1Cl | 2 | – | –
O[C@@H]1c2cc(Br)ccc2S[C@@H]1Cn1ccnc1 | 44 | – | –
Fc1ccc2c(c1)[C@@H](OCc1ccc(Cl)cc1Cl)[C@@H](Cn1ccnc1)S2 | 91 | 0.7 | Selectivity ratio [2]: 26.1; IC50 [4]: 18.3 µM
COC(=O)[C@@H](Cc1ccccc1)NC(=O)[C@@H](Cc1c[nH]c2ccccc12)NC(=O)[C@H](Cc1ccccc1)CP(=O)(O)O | – | 0.7 | –
Cc1cccc2c1[C@@H](O)[C@@H](Cn1ccnc1)S2 | 14 | 266 | –
OCc1nccn1C[C@H]1Sc2cc(Cl)ccc2[C@H]1OCc1ccsc1Cl | 30 | – | –
OC1c2ccc(Cl)cc2SC1Cn1ccnc1 (stereo not given) | 58 | – | –
Clc1ccc(COC2c3cc(Cl)ccc3SC2Cn2ccnc2)c(Cl)c1 (stereo not given) | 99 | 0.2 | Selectivity ratio [2]: 3.5; IC50 [4]: 0.7 µM
C=C1CC2C3C=C(Cl)C4=CC(=O)C(Br)CC4(C)C3CCC2(C)[C@@]1(O)C(C)=O (stereo not given in full) | – | 1.8 | –
Clc1sccc1CO[C@@H]1c2cc3c(cc2S[C@@H]1Cn1ccnc1)CCCC3 | 61 | 10.8 | –
O=C(Cc1ccccc1)N1CCN(C2c3ccc(Cl)cc3CCc3cccnc32)CC1 (stereo not given) | – | 2.7 | –
[O-][n+]1ccc(CN2CCC(=C3c4ccccc4CCc4cccnc43)CC2)cc1 | – | 1830 | –
Clc1sccc1CO[C@@H]1c2ccccc2S[C@@H]1Cn1ccnc1 | 94 | 1.1 | Selectivity ratio [2]: 42.5; IC50 [4]: 46.8 µM
O=C(Cc1cccnc1)N1CCN(C(c2ccc(Cl)cc2)c2ccccn2)CC1 (stereo not given) | – | 38.3 | –
O=C(Cc1ccncc1)N1CCC(=C2c3ccc(Cl)cc3CCc3ccc[n+]([O-])c32)CC1 | – | 2.1 | –
O=C(Nc1ccccn1)N1CCN(C2c3ccc(Cl)cc3CCc3cccnc32)CC1 (stereo not given) | – | 0.95 | –
Clc1cc(Cl)c2c(c1)[C@@H](OCc1ccsc1Cl)[C@@H](Cn1ccnc1)S2 | 86 | 1.6 | Selectivity ratio [2]: 10.1; IC50 [4]: 16.2 µM

Structure (SMILES) | inhibition [1] [%] | IC50 [3] [µM] | further results
O=S1(=O)c2cc(Cl)ccc2C(OCc2ccc(Cl)cc2Cl)C1Cn1ccnc1 (stereo not given) | 60 | 45.9 | –
O=C(O)c1ccc(C(=O)N2CCC(=C3c4ccc(Cl)cc4CCc4cccnc43)CC2)cc1 | – | 5.3 | –
OC1c2cc(Cl)ccc2SC1Cn1ccnc1 (stereo not given) | – | > 75 | –
Fc1ccc2c(c1)[C@@H](OCc1c(F)cccc1Cl)[C@@H](Cn1ccnc1)S2 | 94 | 2.3 | –
Clc1ccc2c(c1)S[C@H](Cn1ccnc1)[C@@H]2OCc1cscn1 | 90 | 10.7 | –
Fc1ccc2c(c1)S[C@H](Cn1ccnc1)[C@@H]2OCc1ccsc1 | 91 | 13.6 | –
Clc1ccc2c(c1)S[C@H](Cn1ccnc1)[C@@H]2OCc1cccnc1Cl | – | 1.3 | Selectivity ratio [2]: 2.5; inhibition [6]: 95%; IC50 [4]: 3.3 µM
Clc1ccc2c(c1)S[C@H](Cn1ccnc1)[C@@H]2OCc1cnc2cc3c(cc2c1Cl)OCO3 | 69 | 2.5 | Selectivity ratio [2]: 0.6; IC50 [7]: 3.1 µM; IC50 [4]: 1.4 µM
O=C(Cc1ccccn1)N1CCC(=C2c3ccc(Cl)cc3CCc3cccnc32)CC1 | – | 2 | –
CC(C)(C)CC(=O)N1CCC(=C2c3ccc(Cl)cc3CCc3cccnc32)CC1 | – | 9.8 | –
C=CCO[C@@H]1c2ccc(Cl)cc2S[C@@H]1Cn1ccnc1 | 88 | 8.5 | –
O=C(Cc1ccccc1)N1CCC(=C2c3ccc(Cl)cc3CCc3cccnc32)CC1 | – | 0.8 | –
Clc1ccc2c(c1)S[C@H](Cn1ccnc1)[C@@H]2OCc1c(Cl)ccc2c1OCO2 | 80 | 3.2 | –
Clc1ccc2c(c1)S[C@H](Cn1ccnc1)[C@@H]2OCc1ccc(Cl)c(Cl)c1 | 95 | 1.2 | Selectivity ratio [2]: 10.8; IC50 [4]: 12.9 µM
CN1CCC(C2c3ccccc3CCc3cccnc32)CC1 (stereo not given) | – | 724 | –
Clc1ccc2c(c1)S[C@H](Cn1ccnc1)[C@@H]2OCc1ccc(Cl)s1 | 88 | 2 | Selectivity ratio [2]: 2.5; IC50 [4]: 5 µM
O[C@@H]1c2cc(F)ccc2S[C@@H]1Cn1ccnc1 | 23 | – | –
Cc1onc(-c2ccccc2)c1CO[C@@H]1c2ccc(Cl)cc2S[C@@H]1Cn1ccnc1 | 90 | 2.5 | –
Clc1ccc2c(c1)S[C@H](Cn1ccnc1)[C@@H]2OCc1ccsc1Cl | 96 | 2.3 | –
Clc1ccc2c(c1)C(OCc1c(Cl)cccc1Cl)C(Cn1ccnc1)S2 (stereo not given) | 85 | 5.3 | –
CC(C)C(CP(=O)(O)C(Cc1ccccc1)NC(=O)OCc1ccccc1)C(=O)N[C@H](Cc1c[nH]c2ccccc12)C(=O)N[C@H](C)C(=O)O (stereo not given in full) | – | 1 | –
O[C@H]1c2cc3c(cc2S[C@H]1Cn1ccnc1)CCCC3 | – | > 70 | –
